Published values collected from several papers.
Lines come from different studies, so protocols differ.
Target: Phosphorylase b kinase gamma catalytic chain, skeletal muscle/heart isoform (PHKG1, Homo sapiens, UniProt Q16816)

| SMILES | test | setting | endpoint | result |
| --- | --- | --- | --- | --- |
| Cc1nn(C)cc1-c1nc2c(N3CCN(Cc4ccc(Cl)cc4)CC3)c(Cl)cnc2[nH]1 | binding, competition with immobilised ligand | 1 µM | remaining binding | 100% |
| Nc1ncc(-c2nc(N3CCOCC3)nc(N3CCOCC3)n2)c(C(F)F)n1 | binding, competition with immobilised ligand | 10 µM | remaining binding | 94% |
| Cn1cc(-c2cccc(N3CCc4c(sc5c4CC(C)(C)C5)C3=O)c2CO)cc(Nc2ccncn2)c1=O | enzyme activity, inhibitor | 1 µM | inhibition | 6% |
| O=c1[nH]c2ccccc2n1C1CCN(Cc2ccc(-c3[nH]c4cc5ncnc5cc4nc3-c3ccccc3)cc2)CC1 | cell-free assay | 0.5 µM | remaining signal | 106% |
| COc1cc(Nc2ncc(F)c(Nc3ccc4c(n3)NC(=O)C(C)(C)O4)n2)cc(OC)c1OC | binding | 10 µM | inhibition | 29% |
| Cn1cc(-c2cc(F)cc(N3CCn4c(cc5c4CCCC5)C3=O)c2CO)cc(Nc2ccc(N3CCN(C4COC4)CC3)cn2)c1=O | enzyme activity, inhibitor | 0.1 µM | inhibition | 6% |
| N#CC1(c2ccccn2)CCN(Cc2cc(C(=O)O)c(=O)n3ccccc23)CC1 | cell-free assay, competition with immobilised ligand | 1 µM | remaining binding | 100% |
| COc1ncccc1-c1cnn2ccc(N3CCN(C(=O)OC(C)C)CC3)nc12 | binding, competition with immobilised ligand | 1 µM | remaining binding | 100% |
| Cn1cncc1[C@@](O)(COc1ccc(C#N)cc1-c1ccc(OC(F)(F)F)cc1)c1ccc(C#N)cc1 | cell-free assay, competition with immobilised ligand | 1 µM | remaining binding | 95% |
| CC(C)(C)c1cc(C=C(C#N)C#N)cc(Br)c1O | enzyme activity, inhibitor | 0.5 µM | remaining activity | 96.7% |
